Assay outcomes deposited in PubChem BioAssay by several laboratories.
Sampled rows, rich in hits. Any-hit rate of the full collection: about 1.8%.
Cneo AK release – Cryptococcus neoformans lysis via adenylate kinase release; hit rate 0.2% among 360,000; AID 651654; C. neoformans lysis, adenylate kinase release luminescence, 4 h; normalised: neutral wells 0, clomiphene wells 100; lysis activity, % at 15 µM;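 active means mean lysis activity across replicates of at least 80%, whatever share of replicates individually reach that level; inactive means mean lysis activity below 80%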
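Test system: log-phase Cryptococcus neoformans yeast cells; Quantity: yeast cell density of 5 × 10^6 cells/mL; Buffer or medium: YPD; Doses: single compound concentration per well; Timing: 4 h at 37 °C static, read 1 h later; Measured by: AK luminescence; Read-out basis: lysis from increased AK signal; Control set: Clomiphene as positive control.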
rRNA inh HTS – inhibitors of bacterial rRNA selective over humanized ribosomes | AID 720706 | hit rate 1.6% among 350,000 | E. coli WT GFP vs humanized-ribosome RFP mutants, fluorescence, 24 h; active compounds read low; DMSO median 0, no signal -100 | GFP signal change (wild-type ribosome), % (test concentration not listed);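 active means significant combined selectivity score with lowered wild-type GFP, culture density cut under 30%, mutant RFP and density less affected; inactive means any of these conditions unmet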
iPSC survival up – enhancers of human iPSC single-cell survival; hiPSC single-cell survival, ATPlite luminescence; 100% = ROCK inhibitor wells, 0% = DMSO; survival enhancement, % at 20 µM; hit rate 0.044% among 360,000; in the data active means survival enhancement above about 18%;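 further: cells exposed to compounds for 16 hours before the ATP read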
SKN-1 inh – C. elegans SKN-1 inhibition; C. elegans VP596 Pgst-4::GFP/RFP ratio, acrylamide-induced, 24 h; inhibition, % at 21.8 µM; hit rate 0.49% among 360,000; AID 624304;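 active means interference check ratio from 0.5 to 1.5 plus GFP to RFP signal ratio inhibition reaching or exceeding a fixed threshold, cut at about 30% in these data, passing the limit was not always enough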
MT1-MMP act inh – blocks activation of human MT1-MMP; P50281; HT1080 RFP-PRO-GFP cells, GFP/RFP ratio fluorescence, overnight; percent of plate control window, DMSO zero; GFP/RFP ratio change, % at 20 µM; hit rate 0.061% among 360,000;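 active means GFP/RFP ratio change of at least 30% with cell ATP level not reduced by more than half and red fluorescence within 50% of control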
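Read-out: GFP/RFP fluorescence ratio; Test system: RFP-PRO-GFP reporter HT1080 cells; Compound dosing: single-point 20 µM compound, 1% DMSO; Times: overnight compound exposure at 37 °C.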
DAGLB inh – diacylglycerol lipase beta (human) inhibition; Q8NCG7; HEK293T DAGLB membrane lysate, EnzChek fluorogenic substrate; inhibition, % at 5.17 µM; hit rate 0.059% among 340,000; in the data active means inhibition above about 34%;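 further: 0% = enzyme with vehicle and 100% = wells lacking enzyme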
Target sequence (Q8NCG7 whole entry, looked up): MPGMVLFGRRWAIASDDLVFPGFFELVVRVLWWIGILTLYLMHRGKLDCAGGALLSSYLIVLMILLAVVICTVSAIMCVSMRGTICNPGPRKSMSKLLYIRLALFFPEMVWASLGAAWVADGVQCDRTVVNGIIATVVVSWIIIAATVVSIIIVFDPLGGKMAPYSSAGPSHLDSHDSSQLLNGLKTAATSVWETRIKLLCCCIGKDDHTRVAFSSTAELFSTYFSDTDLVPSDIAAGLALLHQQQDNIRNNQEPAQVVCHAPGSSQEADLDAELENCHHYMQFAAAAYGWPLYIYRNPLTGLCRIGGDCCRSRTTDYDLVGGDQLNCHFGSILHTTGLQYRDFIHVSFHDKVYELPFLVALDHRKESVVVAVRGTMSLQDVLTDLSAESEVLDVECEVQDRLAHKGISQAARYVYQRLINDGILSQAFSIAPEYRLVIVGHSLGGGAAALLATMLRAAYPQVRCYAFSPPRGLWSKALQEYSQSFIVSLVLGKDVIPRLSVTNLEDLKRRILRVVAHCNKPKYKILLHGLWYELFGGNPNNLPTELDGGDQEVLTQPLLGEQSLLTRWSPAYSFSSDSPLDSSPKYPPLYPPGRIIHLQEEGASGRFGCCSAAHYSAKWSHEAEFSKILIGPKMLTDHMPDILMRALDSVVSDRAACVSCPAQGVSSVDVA
AID977621 – wild-type E. coli growth inhibition versus H69 humanized strain – H69 mutant RFP, wild-type GFP, cherry-pick, dose response; shares compounds with rRNA inh HTS; fluorescence, 24 h; activity change, negative = inhibition at 50 µM; 1,900 tested, under 10 active; AID 977621;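 active means Wild-type ribosome reporter drop at least double the humanized mutant ribosome reporter drop, growth loss under a set limit; inconclusive means no clear call, values can overlap the other calls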;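 further: wild-type GFP and H69 mutant RFP strains grown together 50/50 in each well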
AID977628 – growth of wild-type and h24-humanized E. coli strains – h24 mutant RFP vs wild-type GFP, cherry-pick, dose response; 1,900 tested, under 10 active; AID 977628; activity change, negative = inhibition at 50 µM; E. coli WT GFP strain growth, fluorescence, 24 h; shares compounds with rRNA inh HTS;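 active means compound lowering the normal-ribosome reporter at least twice as much as the humanized-ribosome reporter, growth loss under a set limit; inconclusive means no clear call, values can overlap the other calls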;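 further: wild-type GFP and h24 humanized RFP strains co-cultured 1 to 1 per well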
The depositor's hits bear a star; ? = inconclusive; . = no result shown.

SMILES	Cneo AK release	rRNA inh HTS	iPSC survival up	SKN-1 inh	MT1-MMP act inh	DAGLB inh	AID977621	AID977628
CCCCCc1nnc(NC(=O)C2COc3ccccc3O2)s1 (stereo not drawn)	3.4	-20.0*	-0.3	10.1	-2.1	3.4	3.69	-11.1
COc1ccccc1CC(=O)NCc1csc(-c2cccs2)n1	0.5	-21.2*	-0.2	-11.1	4.9	.	-11.3	5.69
Cc1ccc(S(=O)(=O)N2CC[C@@H]3[C@@H](CO)Nc4ccc(C#Cc5ccccc5F)cc4[C@@H]32)cc1	-1.7	0.6	.	.	.	.	.	.
CCN1CCN(C(=O)c2ccc3c(c2)c(C)c(C)n3Cc2ccccc2)CC1	0.2	-13.8	1.6	14.2	0.5	1.2	.	.
O=C(C[C@@H]1CC[C@H]2[C@@H](COC[C@H](O)CN2C(=O)Nc2ccc(Cl)cc2)O1)NCc1ccncn1	-3.7	-5.5	.	.	.	.	.	.
Cc1c(Cc2ccc3c(c2)OCO3)sc(NC(=O)c2ccc3ccccc3c2)c1C(N)=O	-1.1	4.7	0.5	10.6	-2.4	.	.	.
CC(C)(C)c1ccc(N2C(=O)CSC2c2cccnc2)cc1 (stereo not drawn)	-1.1	-19.5*	-0.1	18.9	1.6	-2.5	-10.4	.
C[C@H]1CN([C@@H](C)CO)C(=O)c2cc(NC(=O)Cc3cn(C)c4ccccc34)ccc2O[C@H]1CN(C)Cc1ccc(C(=O)Nc2ccccc2N)cc1	-2.1	-5.5	.	.	.	.	.	.
CC(C)NC(=O)N(C)C[C@H]1OCCCC[C@@H](C)Oc2ccc(NC(=O)c3ccccc3)cc2C(=O)N([C@@H](C)CO)C[C@H]1C	0.1	-20.4*	.	.	.	.	-0.743	?
COc1cc(OC)nc(Oc2ccccc2C(=O)Oc2ccc(C)cc2)n1	0.2	-23.8*	-0.9	-0.7	18.4	-13.3	-20.7	.
CC=Cc1ccc2n(c1=O)C[C@@H]1[C@@H](CO)[C@H](C(=O)NC3CCC3)N(Cc3ccncc3)[C@H]21 (mixture of isomers)	.	3.7	.	.	.	.	.	.
O=C(O)c1ccccc1Nc1cc(Cl)c2nonc2c1[N+](=O)[O-]	-7.7	-20.3*	0.3	21.7	5.0	6.8	?	.
Cc1ccc(S(=O)(=O)N(C)C[C@H]2Oc3ncc(-c4ccccc4)cc3C(=O)N([C@H](C)CO)C[C@H]2C)cc1	-1.6	-5.7	.	.	.	.	.	.
CCCN1[C@@H]2c3ccc(-c4ccccc4OC)c(=O)n3C[C@@H]2[C@@H](CO)[C@@H]1C(=O)N(C)C	.	0.0	.	.	.	.	.	.
CN1C(=O)c2cc(NC(=O)C3CCOCC3)ccc2OC[C@@H]2O[C@H](CC(=O)NCc3ccc4c(c3)OCO4)CC[C@@H]21	-1.8	-0.9	.	.	.	.	.	.
CC(C)Oc1ccc2ccccc2c1C=O	6.9	.	-0.3	6.1	-2.4	-2.5	.	.
Cc1ccc(-c2c(=O)n(O)c3ccccc3[n+]2[O-])cc1	2.4	-16.8*	1.1	-8.0	-0.2	-4.2	-5.55	?
COc1ccc(OC)c(CN2CCCC(C(=O)c3ccccc3SC)C2)c1 (stereo not drawn)	.	-18.4*	0.7	-4.2	-2.3	-1.1	.	?
Cc1ccc2oc(=O)n(CC(=O)OCCC(C)C)c2c1	-1.0	-17.9*	-0.6	-4.9	-0.4	-12.8	-14	-2.49
C[C@@H]1CN([C@@H](C)CO)C(=O)c2cccc(NC(=O)c3ccc(-c4nccs4)cc3)c2O[C@H]1CN(C)Cc1ccc2c(c1)OCO2	-4.0	-5.0	.	.	.	.	.	.
COc1ccc(-c2cn3cc(Cl)ccc3n2)cc1OC	-2.2	-26.9*	-1.3	12.6	14.0	2.3	.	?
COc1cc(OC)nc(Oc2ccccc2C(=O)Oc2ccc(Cl)cc2)n1	0.3	-14.5	-0.5	12.2	6.4	-26.9	.	.
CCC(=O)N1CC(=O)N2[C@H](CO)[C@@H](c3ccc(-c4ccncc4)cc3)[C@H]2C1	.	1.1	.	.	.	.	.	.
O=C(NCc1cccnc1)c1ccc(COc2ccccc2Cl)o1	.	-23.9	0.4	-0.4	2.4	-3.1	.	.
C[C@H]1CCCCO[C@@H](CN(C)C)[C@@H](C)CN([C@@H](C)CO)C(=O)c2cc(NC(=O)Nc3cccc4ccccc34)ccc2O1	3.1	1.8	.	.	.	.	0.708	?
SMILES	Cneo AK release	rRNA inh HTS	iPSC survival up	SKN-1 inh	MT1-MMP act inh	DAGLB inh	AID977621	AID977628
Brc1cccc(/C=N\n2cnnc2)c1	0.3	.	-1.3	6.8	-8.1	-0.5	.	.
CCCC(=O)N(CCc1ccc(OC)cc1)Cc1nc2ccccc2c(=O)[nH]1	0.1	-21.0*	-3.3	3.5	-3.0	-1.3	.	-7.71
O=C(C[C@@H]1CC[C@H]2[C@@H](COC[C@H](O)CN2C(=O)Nc2ccc(Cl)cc2)O1)N1CCCCC1	-2.4	-47.1	.	.	.	.	.	.
Cc1ccc(C(=O)Nc2ccc3ncccc3c2)cc1	129.1*	-15.6*	-0.9	-1.5	2.0	-2.5	.	-11.6
CCC(=O)N1[C@@H]2c3cccc(=O)n3C[C@H]1[C@H](CO)[C@H]2C(=O)NC1Cc2ccccc2C1	.	-0.5	.	.	.	.	.	.
CC(=O)c1cccc(NC(=O)COC(=O)CCC(=O)c2ccc(F)cc2)c1	1.0	-17.1*	3.9	12.7	0.9	0.7	-1.82	.
NC(=O)[C@@H]1[C@H]2C(=O)O[C@H](c3ccccc3)[C@H](c3ccccc3)N2[C@H](c2ccc(O)cc2)[C@@]12C(=O)Nc1ccc(C#CC3=CCCCC3)cc12	-12.4	.	.	.	.	.	.	.
Cc1cc(C(C)(C)C)oc1C(=O)N(CC(=O)NC1CCCC1)c1c(C)cccc1C	.	-25.4*	-1.3	10.3	-39.7	-17.9	.	-15.1
Cc1ccc(S(=O)(=O)N2CCCN(S(=O)(=O)c3ccccc3Br)CC2)cc1	-1.7	-17.1*	0.0	8.9	1.2	-7.5	-17.2	?
C[C@H](CO)N1C[C@H](C)[C@H](CN(C)CC2CC2)Oc2c(NS(C)(=O)=O)cccc2C1=O	59.6	-1.2	.	.	.	.	.	.
COC(=O)C[C@H]1C[C@@H]2c3cc(NC(=O)Nc4ccc(C(F)(F)F)cc4)ccc3O[C@@H]2[C@H](CO)O1	-3.7	-24.9*	.	.	.	.	.	?
O=C(C[C@@H]1CC[C@@H]2[C@H](COC[C@H](O)CN2C(=O)Nc2ccc(Cl)cc2)O1)NCc1ccncn1	-2.5	-22.1*	.	.	.	.	-5.26	?
O=C(Nc1cccc(Oc2ccc3c(c2)C(=O)NC3=O)c1)c1cccs1	.	-29.9*	-1.9	2.7	5.4	1.6	-4.26	.
Cc1ccc(-n2c(SCC(N)=O)nnc2-c2cnccn2)cc1	-0.2	-24.5*	0.1	-6.1	-0.1	.	-2.2	?
O=C(NCCCn1ccnc1)c1sc2cc([N+](=O)[O-])ccc2c1Cl	.	-15.7*	3.7	-2.5	5.9	4.1	-16.9	-17.9
